# Active and inactive are the calls of the source. No cut-off for these calls is given here.
# Key:
# [1] = test system: Epidermal growth factor receptor (Homo sapiens), P00533 [UNDEFINED MUTATION]; conditions: PC-9, dose 500.0 nM, time 48.0 hrs
# [2] = test system: Epidermal growth factor receptor (Homo sapiens), P00533 [UNDEFINED MUTATION]; conditions: PC-9, dose 10-1000 nM
# [3] = test system: Epidermal growth factor receptor (Homo sapiens), P00533 [UNDEFINED MUTATION]; conditions: MGH121, dose 10-1000 nM
# A549 = assay: Anticancer activity against KRAS-mutated human A549 cells assessed as reduction in cell viability at 1 to 10000 nM incubated for 72 hrs by CellTiter-Glo assay; format: functional, cell-based; conditions: dose 1-10000 nM
# [4] = test system: Epidermal growth factor receptor (Homo sapiens), P00533 [UNDEFINED MUTATION]; conditions: PC-9, dose 10-1000 nM; remark: listed apart in the source
# BaF3 [5] = assay: Inhibition of EGFR-C797S/T790M/L858R mutant in mouse BaF3 cells assessed as inhibition of EGFR phosphorylation at 10 to 1000 nM incubated for 6 hrs by Western blotting analysis; format: cell-based; conditions: dose 10-1000 nM
# In short: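 Ba/F3 cells expressing EGFR-L858R-series mutants treated with inhibitors for 6 h. SDS lysates quantified by BCA, run on SDS-PAGE and blotted to PVDF. Probed for phospho-EGFR (Tyr1068), total EGFR and downstream phospho-proteins.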
# PC-9 [6] = assay: Anti-tumor activity against EGFR T790M/del19 mutant expressing gefitinib-resistant human PC-9 cells xenografted in Balb-c nu/nu mouse assessed as growth inhibition at 75 mg/kg, po administered for 42 days and measured for 3 times per week in presence of cetuximab; format: functional, organism-based; conditions: time 42.0 day
# [7] = test system: Epidermal growth factor receptor (Homo sapiens), P00533 [UNDEFINED MUTATION]; conditions: PC-9, dose 500.0 nM, time 48.0 hrs; remark: listed apart in the source
# PC-9 [8] = assay: Anti-tumor activity against human PC-9 cells expressing EGFR-C797S/T790M/del19 mutant xenografted in Balb-c nu/nu mouse assessed as decreased tumor growth at 75 mg/kg, po administered for 60 days and measured twice weekly in presence of cetuximab; format: functional, organism-based; conditions: time 60.0 day
# In short: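 PC9 EGFR-C797S/T790M/del19 xenografts in Balb-c nu/nu mice, randomized at ~200 mm³. […] Tumour volume 0.5×length×width² and body weight measured twice weekly. Survival shown by Kaplan-Meier curve. N = 6. Mann-Whitney U test on tumour volume at day 23.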
# [9] = test system: Epidermal growth factor receptor (Homo sapiens), P00533 [UNDEFINED MUTATION]; conditions: PC-9, dose 500.0 nM, time 48.0 hrs; remark: listed apart in the source
# PC-9 [10] = conditions: Homo sapiens, dose 75.0 mg/kg, route po, time 60.0 day
# [11] = test system: Ba/F3 EGFR-Del19/T790M/C797S; assay: Cytotoxicity against mouse Ba/F3 EGFR-Del19/T790M/C797S cells assessed as growth inhibition at 100 nM incubated for 72 hrs in presence of panitumumab by CellTiter-Glo assay; format: functional, cell-based
# [12] = test system: Epidermal growth factor receptor (Homo sapiens), P00533 [UNDEFINED MUTATION]; conditions: PC-9, dose 10-1000 nM; remark: listed apart in the source
# BaF3 [13] = conditions: Mus musculus, dose 10-1000 nM, time 6.0 hrs
# [14] = test system: Epidermal growth factor receptor (Homo sapiens), P00533 [UNDEFINED MUTATION]; conditions: MGH121, dose 10-1000 nM; remark: listed apart in the source
# NCI-H460 [15] = assay: Anticancer activity against human NCI-H460 cells assessed as reduction in cell viability at IC50 concentration incubated for 72 hrs by CellTiter-Glo assay; format: functional, cell-based
# In short: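 Three-day CellTiter-Glo viability assay. Cells exposed to compound across a 10-dose range of 0.3 nM to 10 µM for 72 h. IC50 from nonlinear sigmoidal dose-response fit.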
# PC-9 [16] = conditions: Homo sapiens, dose 75.0 mg/kg, route po, time 15.0 day
# [17] = Toxicity against Balb-c nu/nu mouse xenografted with human PC-9 cells expressing EGFR-C797S/T790M/del19 mutant assessed as change in body weight at 75 mg/kg, po administered for 15 days and measured twice weekly; format: organism-based; conditions: in vivo, 360 h, time 15 day
# In short: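 PC9 triple-mutant cells (6×10^6 in 100 µl 1:2 Matrigel) were implanted subcutaneously in Balb-c nu/nu mice. At a mean tumour volume of ~200 mm³, mice were randomized, excluding the top and bottom 5% by tumour size. […] Body weight was recorded twice weekly, n=6 per group, and tumours were resected on treatment day 15.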
# [18] = test system: Epidermal growth factor receptor (Homo sapiens), P00533 [UNDEFINED MUTATION]; conditions: PC-9, dose 500.0 nM, time 6-48 hrs, TDE = time-dependent effect
# PC-9 [19] = conditions: Homo sapiens, dose 75.0 mg/kg, route po, time 15.0 day; remark: listed apart in the source
# NCI-H460 [20] = assay: Anticancer activity against KRAS-mutated human NCI-H460 cells assessed as reduction in cell viability at 1 to 10000 nM incubated for 72 hrs by CellTiter-Glo assay; format: functional, cell-based; conditions: dose 1-10000 nM
# BaF3 [21] = assay: Inhibition of EGFR-C797S/T790M/del19 mutant in mouse BaF3 cells assessed as reduction in EGFR phosphorylation incubated for 6 hrs by Western blotting analysis; format: cell-based
# [22] = test system: Epidermal growth factor receptor (Homo sapiens), P00533 [UNDEFINED MUTATION]; conditions: PC-9, dose 500.0 nM, time 48.0 hrs; remark: listed apart in the source
# BaF3 [23] = assay: Inhibition of EGFR-T790M/del19 mutant in mouse BaF3 cells assessed as inhibition of ERK phosphorylation at 10 to 1000 nM incubated for 6 hrs by Western blotting analysis; format: cell-based; conditions: dose 10-1000 nM
# In short: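 Ba/F3 cells carrying the stated EGFR mutant were made IL-3-independent after 1 week of 7 µM blasticidin selection. They were grown in low-glucose DMEM with 10% FBS and exposed to inhibitor for 6 h. Cells were washed in cold PBS, lysed in SDS buffer (100 mM Tris, 1% SDS, 10% glycerol) and boiled 5 min. Protein was measured by BCA, run on SDS-PAGE, transferred to PVDF, blocked in 5% BSA or milk/TBS-T, and immunoblotted.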
# BaF3 [24] = conditions: Mus musculus, dose 10-1000 nM
# PC-9 [25] = conditions: Homo sapiens, dose 75.0 mg/kg, route po, time 60.0 day; remark: listed apart in the source
# [26] = Toxicity against Balb-c nu/nu mouse xenografted with human PC-9 cells expressing EGFR-C797S/T790M/del19 mutant assessed as change in body weight at 75 mg/kg, po administered for 60 days and measured twice weekly in presence of cetuximab; format: organism-based; conditions: in vivo, 1440 h, time 60 day
# In short: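 Balb-c nu/nu mice carried subcutaneous PC9 triple-mutant xenografts (6×10^6 cells in 1:2 Matrigel) and were randomized at ~200 mm³. […] Body weight was measured twice weekly, N=6 per arm.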
# Chain of Epidermal growth factor receptor (Homo sapiens), P00533 [UNDEFINED MUTATION] (P00533 whole entry, looked up, stated change not applied): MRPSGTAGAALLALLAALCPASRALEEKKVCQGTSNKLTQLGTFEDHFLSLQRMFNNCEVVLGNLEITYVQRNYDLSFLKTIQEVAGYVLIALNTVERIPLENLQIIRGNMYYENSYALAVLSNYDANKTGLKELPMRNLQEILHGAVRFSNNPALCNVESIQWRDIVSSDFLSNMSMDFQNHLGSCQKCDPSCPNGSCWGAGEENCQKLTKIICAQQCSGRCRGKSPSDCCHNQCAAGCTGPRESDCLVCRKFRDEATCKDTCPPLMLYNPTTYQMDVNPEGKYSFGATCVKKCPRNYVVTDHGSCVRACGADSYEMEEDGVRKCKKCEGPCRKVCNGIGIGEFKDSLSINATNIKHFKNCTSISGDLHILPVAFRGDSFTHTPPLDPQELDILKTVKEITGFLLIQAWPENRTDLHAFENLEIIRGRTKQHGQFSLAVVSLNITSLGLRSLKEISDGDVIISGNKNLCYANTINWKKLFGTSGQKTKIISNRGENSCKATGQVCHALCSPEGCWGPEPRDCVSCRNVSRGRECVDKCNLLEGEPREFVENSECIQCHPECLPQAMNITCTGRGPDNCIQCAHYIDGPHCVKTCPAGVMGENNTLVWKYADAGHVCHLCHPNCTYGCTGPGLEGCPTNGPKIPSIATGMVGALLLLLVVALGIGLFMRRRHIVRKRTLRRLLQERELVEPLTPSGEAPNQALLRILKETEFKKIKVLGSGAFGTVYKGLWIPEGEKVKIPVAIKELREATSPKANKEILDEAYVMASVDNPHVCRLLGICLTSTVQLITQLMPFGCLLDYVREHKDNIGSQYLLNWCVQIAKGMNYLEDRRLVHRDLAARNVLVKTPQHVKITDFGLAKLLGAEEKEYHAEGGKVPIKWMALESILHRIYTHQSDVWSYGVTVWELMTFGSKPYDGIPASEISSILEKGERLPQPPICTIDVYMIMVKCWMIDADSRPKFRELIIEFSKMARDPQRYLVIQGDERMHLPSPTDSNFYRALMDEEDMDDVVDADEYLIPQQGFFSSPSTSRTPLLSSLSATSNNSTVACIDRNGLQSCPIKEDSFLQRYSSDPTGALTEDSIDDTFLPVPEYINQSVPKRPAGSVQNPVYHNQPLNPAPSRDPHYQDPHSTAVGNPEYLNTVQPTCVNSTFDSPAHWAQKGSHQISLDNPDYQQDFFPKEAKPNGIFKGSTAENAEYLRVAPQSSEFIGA
smiles,measurement,setting,value
COc1cc(N2CCC(N3CCN(C)CC3)CC2)ccc1Nc1ncc(Cl)c(Nc2ccccc2P(C)(C)=O)n1 [BRIGATINIB],inhibition,[1],Active
same,inhibition,[2],Active
same,inhibition,[3],Active
same,Activity,A549,Active
same,inhibition,[4],Active
same,inhibition,BaF3 [5],Active
same,Activity,PC-9 [6],Active
same,inhibition,[7],Active
same,Activity,PC-9 [8],Active
same,inhibition,[9],Active
same,inhibition,PC-9 [10],Active
same,growth inhibition (GI),[11],Active
same,inhibition,[12],Active
same,inhibition,BaF3 [13],Active
same,inhibition,[14],Active
same,Activity,NCI-H460 [15],Active
same,inhibition,PC-9 [16],Active
same,Activity,[17],Non-Toxic
same,inhibition,[18],Tde
same,inhibition,PC-9 [19],Active
same,Activity,NCI-H460 [20],Active
same,inhibition,BaF3 [21],Dose-Dependent Effect
same,inhibition,[22],inactive
same,inhibition,BaF3 [23],Active
same,inhibition,BaF3 [24],Dose-Dependent Effect
same,inhibition,PC-9 [25],Active
same,Activity,[26],Non-Toxic

# Source: ChEMBL document CHEMBL5705906 (Nat Commun, 2017)
